Test [1] deals with Nucleic Acid. Nature of the test: DNA binding activity as denaturation temperatures on AT to poly (dA)-poly(dT) normalized to ethidium bromide. It counts as functional.
Another test relates to Calf thymus DNA. The test is described as follows: Denaturation temperature change on binding to calf thymus DNA. It counts as functional. Summed up: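 Calf thymus DNA at an initial absorbance of 0.3 A259 was heated at 18 °C/h, recording absorbance at 259 nm at 0.2 °C intervals. The melting midpoint was set from graphically selected start and end temperatures. ΔTm was taken against the DNA-alone Tm from the same experiment, as the mean of at least two determinations with standard errors.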

The subject of test [2] is Nucleic Acid. The test is described as follows: Denaturation temperature change on binding to AT to poly (dA)-poly(dT). It counts as functional. The method in brief:
(§1)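 Synthetic homopolymer, poly(dA)·poly(dT) or poly(dG-dC)·poly(dG-dC), at an initial absorbance of 0.15 A259. Samples were heated at 18 °C/h while absorbance at 259 nm was logged every 0.2 °C. Tm was taken as the curve midpoint between graphically chosen start and end temperatures. ΔTm is relative to the free polymer's Tm in the same run, averaged over at least two determinations with standard errors.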

In test [3] the test system is Nucleic Acid. Nature of the test: Denaturation temperature change on binding on GC to poly(dGC)-poly(dGC). The test is classed as functional. Summed up: as §1
The subject of test [4] is Nucleic Acid. Nature of the test: DNA binding property estimated by measuring denaturation temperature on GC to poly (dGC)-poly(dGC), normalized to ethidium bromide.

For `Cn1cc(NC(=O)c2cc(NC(=O)c3cc(NC=O)cn3C)cn2C)cc1C(=O)NCCC(=N)N`, the ΔTm in the test with Nucleic Acid [1] was 3.1; in the test with Calf thymus DNA it was 11.5; in the test with Nucleic Acid [2], 30.5; in the test with Nucleic Acid [3], 1.9; in the test on Nucleic Acid [4] it was 0.4.

In the case of `N=C(N)c1ccc(NCCCNc2ccc(C(=N)N)cc2[N+](=O)[O-])c([N+](=O)[O-])c1`, the ΔTm in the test on Nucleic Acid [1] is 2.7; in the test on Calf thymus DNA, 12.4; in the test with Nucleic Acid [2], 26.6; in the test with Nucleic Acid [3], 5; with Nucleic Acid [4], 0.9.

As for `Cn1cc(NC(=O)c2cc(NC(=O)CNC(=N)N)cn2C)cc1C(=O)NCCC(=N)N`, the ΔTm with Nucleic Acid [1] was 4.7; in the test with Calf thymus DNA, 19; with Nucleic Acid [2] it was 46.6; in the test on Nucleic Acid [3] it was 1.1; in the test with Nucleic Acid [4], 0.2.

Take `N=C(N)c1cccc(OCCCCCOc2cccc(C(=N)N)c2)c1`: the ΔTm with Nucleic Acid [1] is 0.8; with Calf thymus DNA it was 7.6; with Nucleic Acid [2], 7.6; in the test on Nucleic Acid [3], 2.2; in the test with Nucleic Acid [4] it was 0.4.

Regarding `N=C(N)c1ccc(OCCCCOc2ccc(C(=N)N)cc2Cl)c(Cl)c1`, the ΔTm with Nucleic Acid [1] was 2.1; with Calf thymus DNA it was 8.9; with Nucleic Acid [2] it was 20.3; with Nucleic Acid [3], 4.2; in the test with Nucleic Acid [4], 0.8.

Consider `N=C(N)c1ccc(NCCCCNc2ccc(C(=N)N)cc2N)c(N)c1`, for which the ΔTm is 1.3 in the test on Nucleic Acid [1]; 10.5 with Calf thymus DNA; 13.2 in the test on Nucleic Acid [2]; 4.6 with Nucleic Acid [3]; 0.9 in the test on Nucleic Acid [4].

`N=C(N)c1ccc(OCCCCCOc2ccc(C(=N)N)cc2[N+](=O)[O-])c([N+](=O)[O-])c1`: the ΔTm in the test on Nucleic Acid [1] is 2.2; with Calf thymus DNA, 9.7; with Nucleic Acid [2], 21.6; in the test with Nucleic Acid [3], 3.2; with Nucleic Acid [4] it was 0.6.

On to `N=C(N)c1ccc(OCCOc2ccc(C(=N)N)cc2N)c(N)c1`, for which the ΔTm in the test on Nucleic Acid [1] was 1.7; in the test with Calf thymus DNA it was 8.8; with Nucleic Acid [2] it was 16.4; in the test on Nucleic Acid [3], 3; in the test with Nucleic Acid [4], 0.6.

Regarding `N=C(N)c1ccc(NCCCCCNc2ccc(C(=N)N)cc2)cc1`, the ΔTm in the test on Nucleic Acid [1] is 2.1; in the test with Calf thymus DNA it was 11.3; in the test with Nucleic Acid [2] it was 20.7; in the test with Nucleic Acid [3] it was 4.4; in the test on Nucleic Acid [4], 0.8.

On to `N=C(N)c1ccc(NCCCNc2ccc(C(=N)N)cc2)cc1`, for which the ΔTm is 2.6 in the test with Nucleic Acid [1]; 11.6 in the test on Calf thymus DNA; 25.7 with Nucleic Acid [2]; 3 in the test with Nucleic Acid [3]; 0.6 in the test on Nucleic Acid [4].

For `N=C(N)c1ccc(OCCCCCCOc2ccc(C(=N)N)cc2)cc1`, the ΔTm is 1.9 in the test on Nucleic Acid [1]; 9.1 in the test with Calf thymus DNA; 19 in the test with Nucleic Acid [2]; 2.8 in the test on Nucleic Acid [3]; 0.5 in the test with Nucleic Acid [4].

As for `N=C(N)c1ccc(-c2cc3ccc(C(=N)N)cc3[nH]2)cc1`, the ΔTm in the test with Nucleic Acid [1] was 4.2; with Calf thymus DNA it was 21.5; in the test with Nucleic Acid [2], 42; in the test on Nucleic Acid [3], 6.9; in the test with Nucleic Acid [4] it was 1.3.

Take `N=C(N)c1ccc(NCCNc2ccc(C(=N)N)cc2N)c(N)c1`: the ΔTm with Nucleic Acid [1] was 1.7; with Calf thymus DNA, 9.8; in the test with Nucleic Acid [2], 16.8; with Nucleic Acid [3], 3; in the test on Nucleic Acid [4], 0.6.

As for `N=C(N)c1ccc(OCCCCOc2ccc(C(=N)N)cc2N)c(N)c1`, the ΔTm is 2 in the test on Nucleic Acid [1]; 9.6 with Calf thymus DNA; 19.4 in the test on Nucleic Acid [2]; 3.7 in the test with Nucleic Acid [3]; 0.7 with Nucleic Acid [4].

Turning to `N=C(N)c1ccc(OCCCCCOc2ccc(C(=N)N)cc2N)c(N)c1`, the ΔTm in the test on Nucleic Acid [1] was 2.1; in the test on Calf thymus DNA, 10.8; in the test with Nucleic Acid [2] it was 20.7; with Nucleic Acid [3] it was 3.2; in the test with Nucleic Acid [4] it was 0.6.

On to `N=C(N)c1ccc(OCCCOc2ccc(C(=N)N)cc2)cc1`, for which the ΔTm with Nucleic Acid [1] was 3.2; in the test with Calf thymus DNA, 14.7; with Nucleic Acid [2], 32; in the test on Nucleic Acid [3] it was 4.5; in the test with Nucleic Acid [4], 0.8.

In the case of `N=C(N)c1ccc(OCCCOc2ccc(C(=N)N)cc2N)c(N)c1`, the ΔTm in the test with Nucleic Acid [1] is 3.3; in the test on Calf thymus DNA it was 13.6; in the test on Nucleic Acid [2], 32.2; in the test with Nucleic Acid [3] it was 5.2; in the test on Nucleic Acid [4] it was 1.

Turning to `N=C(N)c1ccc(NCCCCCNc2ccc(C(=N)N)cc2[N+](=O)[O-])c([N+](=O)[O-])c1`, the ΔTm with Nucleic Acid [1] was 2.2; in the test with Calf thymus DNA, 12.7; in the test with Nucleic Acid [2], 22.1; with Nucleic Acid [3], 6.2; with Nucleic Acid [4], 1.2.

With `N=C(N)c1ccc(NCCCNc2ccc(C(=N)N)cc2N)c(N)c1`, the ΔTm is 2.6 in the test with Nucleic Acid [1]; 12.4 in the test with Calf thymus DNA; 25.6 in the test on Nucleic Acid [2]; 4.8 with Nucleic Acid [3]; 0.9 in the test with Nucleic Acid [4].

Consider `N=C(N)c1ccc(OCCCCOc2ccc(C(=N)N)cc2)cc1`, for which the ΔTm is 1.8 in the test with Nucleic Acid [1]; 8.3 in the test with Calf thymus DNA; 17.9 with Nucleic Acid [2]; 3.1 in the test with Nucleic Acid [3]; 0.6 in the test with Nucleic Acid [4].

For the molecule `N=C(N)c1ccc(OCCCCOc2ccc(C(=N)N)cc2[N+](=O)[O-])c([N+](=O)[O-])c1`, the ΔTm was 1.5 in the test with Nucleic Acid [1]; 9.6 in the test with Calf thymus DNA; 14.7 in the test with Nucleic Acid [2]; 3.5 in the test on Nucleic Acid [3]; 0.7 in the test on Nucleic Acid [4].

Regarding `N=C(N)c1cccc(OCCCOc2cccc(C(=N)N)c2)c1`, the ΔTm was 0.9 in the test on Nucleic Acid [1]; 7.6 in the test with Calf thymus DNA; 8.5 in the test on Nucleic Acid [2]; 3 with Nucleic Acid [3]; 0.6 in the test with Nucleic Acid [4].

With `N=C(N)c1ccc(OCCOc2ccc(C(=N)N)cc2)cc1`, the ΔTm is 0.8 in the test on Nucleic Acid [1]; 5.4 with Calf thymus DNA; 7.5 in the test on Nucleic Acid [2]; 1.3 with Nucleic Acid [3]; 0.2 with Nucleic Acid [4].

Take `COc1cc(C(=N)N)ccc1OCCCCOc1ccc(C(=N)N)cc1OC`: the ΔTm was 2.3 in the test on Nucleic Acid [1]; 10.2 in the test on Calf thymus DNA; 22.9 in the test on Nucleic Acid [2]; 1.1 in the test with Nucleic Acid [3]; 0.2 with Nucleic Acid [4].

Consider `N=C(N)c1cccc(OCCCCOc2cccc(C(=N)N)c2)c1`, for which the ΔTm with Nucleic Acid [1] was 1.5; in the test on Calf thymus DNA, 8.1; in the test on Nucleic Acid [2], 15.2; in the test with Nucleic Acid [3], 2.6; in the test with Nucleic Acid [4], 0.5.

Consider `N=C(N)c1cccc(OCCCCCCOc2cccc(C(=N)N)c2)c1`, for which the ΔTm in the test on Nucleic Acid [1] was 0.8; in the test on Calf thymus DNA, 7.3; in the test with Nucleic Acid [2] it was 8.1; in the test with Nucleic Acid [3] it was 2.5; in the test with Nucleic Acid [4], 0.5.

`N=C(N)c1ccc(NCCCCCNc2ccc(C(=N)N)cc2N)c(N)c1`: the ΔTm with Nucleic Acid [1] was 2.1; with Calf thymus DNA it was 11; in the test with Nucleic Acid [2] it was 20.9; in the test on Nucleic Acid [3], 3.3; with Nucleic Acid [4], 0.6.

`CC[n+]1c(-c2ccccc2)c2cc(N)ccc2c2ccc(N)cc21`: the ΔTm with Nucleic Acid [1] was 1; in the test on Calf thymus DNA, 12.4; with Nucleic Acid [2], 12.4; in the test on Nucleic Acid [3], 9.9; in the test with Nucleic Acid [4], 1.

As to `N=C(N)c1ccc(NCCCCCCNc2ccc(C(=N)N)cc2)cc1`, the ΔTm was 1.3 in the test with Nucleic Acid [1]; 9.1 with Calf thymus DNA; 12.9 in the test with Nucleic Acid [2]; 2.9 in the test with Nucleic Acid [3]; 0.5 with Nucleic Acid [4].

With `N=C(N)c1ccc(OCCCCCCOc2ccc(C(=N)N)cc2N)c(N)c1`, the ΔTm with Nucleic Acid [1] is 1.9; with Calf thymus DNA, 9.5; with Nucleic Acid [2] it was 18.4; with Nucleic Acid [3] it was 2.8; in the test on Nucleic Acid [4], 0.5.

For `COc1cc(C(=N)N)ccc1OCCCOc1ccc(C(=N)N)cc1OC`, the ΔTm in the test on Nucleic Acid [1] is 3.8; in the test with Calf thymus DNA it was 16.3; in the test with Nucleic Acid [2], 38; with Nucleic Acid [3], 3.4; in the test with Nucleic Acid [4], 0.6.

Regarding `N=C(N)c1ccc(NCCCCCCNc2ccc(C(=N)N)cc2N)c(N)c1`, the ΔTm with Nucleic Acid [1] was 1.5; in the test on Calf thymus DNA, 8.3; in the test on Nucleic Acid [2] it was 15; in the test with Nucleic Acid [3], 3.6; in the test with Nucleic Acid [4], 0.7.

For the molecule `N=C(N)c1ccc(NCCCCNc2ccc(C(=N)N)cc2)cc1`, the ΔTm in the test on Nucleic Acid [1] was 1.9; in the test on Calf thymus DNA, 10.3; with Nucleic Acid [2] it was 18.7; with Nucleic Acid [3] it was 2.8; with Nucleic Acid [4] it was 0.5.

In the case of `N=C(N)c1ccc(OCCCCCOc2ccc(C(=N)N)cc2Cl)c(Cl)c1`, the ΔTm was 2.5 with Nucleic Acid [1]; 10.5 with Calf thymus DNA; 24.3 in the test with Nucleic Acid [2]; 4.6 in the test with Nucleic Acid [3]; 0.9 with Nucleic Acid [4].

Consider `COc1cc(C(=N)N)ccc1OCCCCCOc1ccc(C(=N)N)cc1OC`, for which the ΔTm was 2.7 with Nucleic Acid [1]; 12 in the test with Calf thymus DNA; 27.2 with Nucleic Acid [2]; 2.7 in the test on Nucleic Acid [3]; 0.5 in the test with Nucleic Acid [4].

Regarding `N=C(N)c1ccc(OCCCCCOc2ccc(C(=N)N)cc2)cc1`, the ΔTm with Nucleic Acid [1] was 2.3; with Calf thymus DNA, 10.7; with Nucleic Acid [2], 22.9; with Nucleic Acid [3], 3.2; with Nucleic Acid [4], 0.6.

As to `N=C(N)c1ccc(OCCOc2ccc(C(=N)N)cc2[N+](=O)[O-])c([N+](=O)[O-])c1`, the ΔTm with Nucleic Acid [1] was 1; in the test with Calf thymus DNA it was 5.6; with Nucleic Acid [2], 10.3; in the test on Nucleic Acid [3] it was 1.9; in the test with Nucleic Acid [4], 0.4.

The record behind these values is ChEMBL document CHEMBL1125574, “Structure and DNA binding activity of analogues of 1,5-bis(4-amidinophenoxy)pentane (pentamidine)” (J Med Chem, 1992).
